pIC50: −log10 of the molar value. Values joined by “and” are separate entries in the source; they are usually repeats but may differ in a detail not shown here. Equal values may be shown once. Each block holds one molecule with its values, some of them ahead of it.
Assays:
Format in all cases: functional
[1] = target: Norepinephrine transporter (Rattus norvegicus, UniProt Q9WTR4); experiment: Inhibition of noradrenaline uptake in rat synaptosomal fraction
Method in brief: (§1)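 Synaptosomal uptake of DA, NE or 5-HT measured. The IC50 is in nM and is the mean of at least two determinations, each using five test concentrations in triplicate.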

Mus musculus [2] = species on record: Mus musculus; experiment: Antagonistic activity against tetrabenazine-induced ptosis in mice.
Method in brief: (§2)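 Mice dosed intraperitoneally; the result is reported as the ED50 in μmol/kg with a range in parentheses. Test compounds are racemates of >95% isomeric purity by TLC.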

[3] = target: Sodium-dependent dopamine transporter (Rattus norvegicus, UniProt P23977); experiment: Inhibition of dopamine uptake in rat synaptosomal fraction
[4] = target: Sodium-dependent serotonin transporter (Rattus norvegicus, UniProt P31652); experiment: Inhibition of 5-HT uptake in rat synaptosomal fraction; method in brief: as §1
Mus musculus [5] = species on record: Mus musculus; experiment: Antagonistic activity against 5-HTP induced potentiation in mice; method in brief: as §2

Chain of Norepinephrine transporter (Q9WTR4 whole entry): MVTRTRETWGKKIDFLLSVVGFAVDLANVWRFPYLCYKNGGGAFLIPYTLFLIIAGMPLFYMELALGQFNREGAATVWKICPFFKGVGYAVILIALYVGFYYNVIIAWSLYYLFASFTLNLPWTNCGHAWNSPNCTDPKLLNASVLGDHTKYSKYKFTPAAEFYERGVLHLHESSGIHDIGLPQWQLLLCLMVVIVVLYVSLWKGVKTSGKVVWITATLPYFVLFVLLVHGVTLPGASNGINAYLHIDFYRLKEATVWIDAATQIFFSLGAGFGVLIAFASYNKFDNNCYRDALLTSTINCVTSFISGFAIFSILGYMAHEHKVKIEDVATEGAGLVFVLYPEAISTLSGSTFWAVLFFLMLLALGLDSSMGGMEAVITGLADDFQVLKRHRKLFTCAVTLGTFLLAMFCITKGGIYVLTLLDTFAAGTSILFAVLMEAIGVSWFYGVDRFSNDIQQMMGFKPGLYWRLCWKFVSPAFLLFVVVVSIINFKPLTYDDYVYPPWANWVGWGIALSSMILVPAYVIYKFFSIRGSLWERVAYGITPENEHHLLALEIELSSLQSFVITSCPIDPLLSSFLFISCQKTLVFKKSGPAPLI
Chain of Sodium-dependent serotonin transporter (P31652 whole entry): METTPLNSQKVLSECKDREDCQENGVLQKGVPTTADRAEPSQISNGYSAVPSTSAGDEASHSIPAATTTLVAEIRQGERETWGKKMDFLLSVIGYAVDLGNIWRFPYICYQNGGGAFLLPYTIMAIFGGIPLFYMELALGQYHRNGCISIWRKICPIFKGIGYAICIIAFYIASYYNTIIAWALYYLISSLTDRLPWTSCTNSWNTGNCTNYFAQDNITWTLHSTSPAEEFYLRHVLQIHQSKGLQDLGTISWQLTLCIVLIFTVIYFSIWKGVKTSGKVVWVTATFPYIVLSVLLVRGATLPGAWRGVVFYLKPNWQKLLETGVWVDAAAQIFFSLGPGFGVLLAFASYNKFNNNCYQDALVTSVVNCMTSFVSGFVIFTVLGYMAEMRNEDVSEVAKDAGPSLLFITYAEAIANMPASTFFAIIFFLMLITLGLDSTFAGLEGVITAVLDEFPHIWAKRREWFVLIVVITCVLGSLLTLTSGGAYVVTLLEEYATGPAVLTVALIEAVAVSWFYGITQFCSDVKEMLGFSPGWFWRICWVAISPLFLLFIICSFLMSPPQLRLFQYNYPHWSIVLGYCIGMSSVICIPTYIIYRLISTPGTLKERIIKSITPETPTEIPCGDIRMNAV
Chain of Sodium-dependent dopamine transporter (P23977 whole entry): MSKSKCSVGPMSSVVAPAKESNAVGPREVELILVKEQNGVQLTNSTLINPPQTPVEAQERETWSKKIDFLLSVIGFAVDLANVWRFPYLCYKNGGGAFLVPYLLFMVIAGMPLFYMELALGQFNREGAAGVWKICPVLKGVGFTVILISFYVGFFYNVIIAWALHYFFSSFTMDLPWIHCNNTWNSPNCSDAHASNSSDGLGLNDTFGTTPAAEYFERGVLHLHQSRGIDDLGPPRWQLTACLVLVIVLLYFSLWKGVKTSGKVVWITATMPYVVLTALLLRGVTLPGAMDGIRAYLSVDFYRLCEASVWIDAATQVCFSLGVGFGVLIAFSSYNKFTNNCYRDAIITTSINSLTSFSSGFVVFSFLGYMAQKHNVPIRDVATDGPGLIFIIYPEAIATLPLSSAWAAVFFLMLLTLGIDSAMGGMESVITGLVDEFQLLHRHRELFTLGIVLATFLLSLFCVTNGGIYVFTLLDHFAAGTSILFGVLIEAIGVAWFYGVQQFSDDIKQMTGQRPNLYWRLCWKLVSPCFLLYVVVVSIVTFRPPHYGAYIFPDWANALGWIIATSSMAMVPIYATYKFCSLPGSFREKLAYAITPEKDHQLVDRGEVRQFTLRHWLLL

Structure (SMILES): CN(C)C1CC(c2ccc(F)cc2)c2ccc(F)cc21 (stereo not drawn) [listing 1 of 2 here]
pIC50 [1]: 7.05
ED50 (Mus musculus [2]): >147 µmol/kg

Structure (SMILES): CN(C)C1CC(c2ccc(Cl)c(Cl)c2)c2ccccc21 (stereo not drawn) [listing 1 of 2 here]
pIC50 [3]: 7.55
pIC50 [1]: 7.62
pIC50 [4]: 9.19

Structure (SMILES): Clc1ccc(C2CC(NCCc3ccccc3)c3ccccc32)cc1Cl (stereo not drawn) [listing 1 of 2 here]
ED50 (Mus musculus [2]): >85 µmol/kg

Structure (SMILES): Cl.Clc1ccc(C2CC(NCCc3ccccc3)c3ccccc32)cc1Cl (stereo not drawn)
ED50 (Mus musculus [2]): 33 µmol/kg

Structure (SMILES): CN(C)C1CC(c2ccc(Cl)c(Cl)c2)c2ccccc21.Cl (stereo not drawn)
pIC50 [1]: 8.62

Structure (SMILES): CN(C)C1CC(c2ccc(Cl)c(Cl)c2)c2ccccc21 (stereo not drawn) [listing 2 of 2 here]
ED50 (Mus musculus [5]): 5 µmol/kg and 10 µmol/kg

Structure (SMILES): CN(C)C1CC(c2ccc(F)c(F)c2)c2ccccc21 (stereo not drawn)
ED50 (Mus musculus [5]): 73 µmol/kg and 42 µmol/kg

Structure (SMILES): CN(C)C1CC(c2ccc(F)cc2)c2ccc(F)cc21 (stereo not drawn) [listing 2 of 2 here]
ED50 (Mus musculus [5]): > 29 µmol/kg and 21 µmol/kg

ED50 (Mus musculus [5]): > 56 µmol/kg
Structure (SMILES): CN1Cc2c(N)cccc2C(c2ccccc2)C1 (stereo not drawn)

Structure (SMILES): CNC1CC(c2ccc(Cl)cc2)c2ccccc21 (stereo not drawn)
ED50 (Mus musculus [5]): 34 µmol/kg and 22 µmol/kg

ED50 (Mus musculus [5]): > 85 µmol/kg and 142 µmol/kg
Structure (SMILES): Clc1ccc(C2CC(NCCc3ccccc3)c3ccccc32)cc1Cl (stereo not drawn) [listing 2 of 2 here]

Structure (SMILES): CN1CCN(C2CC(c3ccc(Cl)c(Cl)c3)c3ccccc32)CC1 (single isomer, unassigned; (+)-101) [listing 1 of 2 here]
pIC50 [3]: 6.47
ED50 (Mus musculus [2]): >91 µmol/kg

Structure (SMILES): CN1CCN(C2CC(c3ccc(Cl)c(Cl)c3)c3ccccc32)CC1 (single isomer, unassigned; (+)-101) [listing 2 of 2 here]
ED50 (Mus musculus [5]): > 91 µmol/kg

Structure (SMILES): CN1CCN(C2CC(c3ccc(Cl)c(Cl)c3)c3ccccc32)CC1 (single isomer, unassigned; (+)-102) [listing 1 of 2 here]
pIC50 [3]: 5.77

Structure (SMILES): CN1CCN(C2CC(c3ccc(Cl)c(Cl)c3)c3ccccc32)CC1 (single isomer, unassigned; (+)-102) [listing 2 of 2 here]
ED50 (Mus musculus [5]): > 89 µmol/kg

Structure (SMILES): CN1CCN(C2CC(c3ccc(Cl)c(Cl)c3)c3ccccc32)CC1 (single isomer, unassigned; (-))
ED50 (Mus musculus [5]): > 92 µmol/kg

Structure (SMILES): CN(C)C1CC(c2ccccc2)c2ccccc21 (stereo in doubt; 31)
ED50 (Mus musculus [5]): > 35 µmol/kg

Structure (SMILES): CNC1CC(c2ccc(F)cc2)c2ccccc21.Cl (stereo in doubt; 32)
pIC50 [1]: 8.54
pIC50 [4]: 7.12
ED50 (Mus musculus [2]): 19 µmol/kg

Structure (SMILES): CNC1CC(c2ccc(F)cc2)c2ccccc21 (stereo in doubt; 32)
ED50 (Mus musculus [5]): > 144 µmol/kg

Structure (SMILES): CN(C)C1CC(c2ccc(F)cc2)c2ccccc21 (stereo in doubt; 33)
ED50 (Mus musculus [5]): 45 µmol/kg

Structure (SMILES): CN(C)C1CC(c2ccc(Cl)cc2)c2ccccc21 (stereo in doubt; 35)
ED50 (Mus musculus [5]): 48 µmol/kg

Structure (SMILES): CNC1CC(c2ccc(Br)cc2)c2ccccc21 (stereo in doubt; 36)
ED50 (Mus musculus [5]): 8.8 µmol/kg

Structure (SMILES): CN(C)C1CC(c2ccc(Br)cc2)c2ccccc21 (stereo in doubt; 37)
ED50 (Mus musculus [5]): 8.4 µmol/kg

Structure (SMILES): CNC1CC(c2cccc(Cl)c2)c2ccccc21 (stereo in doubt; 39)
ED50 (Mus musculus [5]): 92 µmol/kg

Structure (SMILES): CN(C)C1CC(c2cccc(Cl)c2)c2ccccc21 (stereo in doubt; 40)
ED50 (Mus musculus [5]): 43 µmol/kg

Structure (SMILES): CNC1CC(c2ccc(F)c(F)c2)c2ccccc21 (stereo in doubt; 41)
ED50 (Mus musculus [5]): 22 µmol/kg

Structure (SMILES): CNC1CC(c2ccc(F)c(Cl)c2)c2ccccc21.Cl (stereo in doubt; 43)
ED50 (Mus musculus [2]): 12 µmol/kg

Structure (SMILES): CNC1CC(c2ccc(F)c(Cl)c2)c2ccccc21 (stereo in doubt; 43)
ED50 (Mus musculus [5]): 47 µmol/kg

Structure (SMILES): CN(C)C1CC(c2ccc(F)c(Cl)c2)c2ccccc21.Cl (stereo in doubt; 44)
ED50 (Mus musculus [2]): 4.5 µmol/kg

Structure (SMILES): CN(C)C1CC(c2ccc(F)c(Cl)c2)c2ccccc21 (stereo in doubt; 44)
ED50 (Mus musculus [5]): 37 µmol/kg

Structure (SMILES): CNC1CC(c2ccc(Cl)cc2Cl)c2ccccc21 (stereo in doubt; 48)
ED50 (Mus musculus [5]): 67 µmol/kg

Structure (SMILES): CN(C)C1CC(c2ccc(Cl)cc2Cl)c2ccccc21 (stereo in doubt; 49)
ED50 (Mus musculus [5]): 19 µmol/kg

Structure (SMILES): CNC1CC(c2ccc(Cl)c(Cl)c2)c2ccc(F)cc21 (stereo in doubt; 50)
ED50 (Mus musculus [5]): 27 µmol/kg

Structure (SMILES): CN(C)C1CC(c2ccc(Cl)c(Cl)c2)c2ccc(F)cc21 (stereo in doubt; 51)
ED50 (Mus musculus [5]): 20 µmol/kg

Structure (SMILES): CNC1CC(c2ccc(Cl)c(Cl)c2)c2ccc(O)cc21 (stereo in doubt; 54)
ED50 (Mus musculus [5]): > 128 µmol/kg

Structure (SMILES): CN(C)C1CC(c2ccc(F)cc2)c2ccc(C(F)(F)F)cc21 (stereo in doubt; 57)
ED50 (Mus musculus [5]): 123 µmol/kg

Structure (SMILES): CN(C)C1CC(c2ccccc2)c2ccccc21.Cl (stereo in doubt; 59)
pIC50 [1]: 7.39
ED50 (Mus musculus [2]): >143 µmol/kg

Structure (SMILES): CN(C)C1CC(c2ccccc2)c2ccccc21 (stereo in doubt; 59)
ED50 (Mus musculus [5]): > 36 µmol/kg

Structure (SMILES): CNC1CC(c2ccc(F)cc2)c2ccccc21.Cl (stereo in doubt; 60)
pIC50 [1]: 6.92
pIC50 [4]: 7.68
ED50 (Mus musculus [2]): 79 µmol/kg

Structure (SMILES): CNC1CC(c2ccc(F)cc2)c2ccccc21 (stereo in doubt; 60)
ED50 (Mus musculus [5]): 72 µmol/kg

Structure (SMILES): CN(C)C1CC(c2ccc(F)cc2)c2ccccc21.Cl (stereo in doubt; 61)
pIC50 [1]: 7.62
pIC50 [4]: 8.21
ED50 (Mus musculus [2]): 24 µmol/kg

Structure (SMILES): CN(C)C1CC(c2ccc(F)cc2)c2ccccc21 (stereo in doubt; 61)
ED50 (Mus musculus [5]): 25 µmol/kg

From ChEMBL document CHEMBL1122866, “3-Phenyl-1-indanamines. Potential antidepressant activity and potent inhibition of dopamine, norepinephrine, and serotonin uptake” (J Med Chem, 1985)
